Test results: ChEMBL document CHEMBL3227953, “Potential antitumor agents. 30. Mutagenic activity of some 9-anilinoacridines: relationships between structure, mutagenic potential, and antileukemic activity” (J Med Chem, 1979)

Experiments:
[1] = Toxicity in Salmonella typhimurium TA98 assessed as growth inhibition after 1 hr; format: organism-based; conditions: salmonella enterica subsp. enterica serovar typhimurium, read-out: D50
Procedure, shortened: (§1)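 Overnight shaken L-broth culture from frozen stock. 0.5 mL culture in L broth (10 mL total) with a range of drug concentrations, from nontoxic to clearly toxic, in 50% ethanol. Shaken at 37 °C for 1 h, centrifuged, resuspended in saline, diluted 1 in 10^4, plated in triplicate on L-broth plates, 37 °C, 2 days. Survival = 100Nt/Nc vs untreated. D50 from linear fit of log survival vs dose.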

[2] = Toxicity in Salmonella typhimurium TA100 assessed as growth inhibition after 1 hr; format: organism-based; conditions: salmonella enterica subsp. enterica serovar typhimurium, read-out: D50; procedure, shortened: as §1
[3] = Toxicity in Salmonella typhimurium TA1537 assessed as growth inhibition after 1 hr; format: organism-based; conditions: salmonella enterica subsp. enterica serovar typhimurium, read-out: D50; procedure, shortened: as §1
[4] = test system: Salmonella typhimurium; experiment: Mutagenic activity in Salmonella typhimurium TA98 assessed as mutation frequency at 10^4 times D50 after 1 hr; format: toxicity, organism-based; conditions: salmonella enterica subsp. enterica serovar typhimurium
Procedure, shortened: (§2)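 Overnight L-broth culture (0.5 mL) exposed to drug (from 50% ethanol) in 10 mL L broth, 37 °C shaking, 1 h; concentration range from non-toxic to clearly toxic. Cells spun, resuspended in saline, plated in triplicate on minimal plates (1 mM histidine, biotin) and, diluted 1 in 10^4, on L-broth plates; 37 °C, 2 days. D50 interpolated from log % survival vs dose; mutation frequency = 100(MT − MC)/S50, background-corrected.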

[5] = test system: Salmonella typhimurium; experiment: Mutagenic activity in Salmonella typhimurium TA100 assessed as mutation frequency at 10^4 times D50 after 1 hr; format: toxicity, organism-based; conditions: salmonella enterica subsp. enterica serovar typhimurium; procedure, shortened: as §2
[6] = test system: Salmonella typhimurium; experiment: Mutagenic activity in Salmonella typhimurium TA1537 assessed as mutation frequency at 10^4 times D50 after 1 hr; format: toxicity, organism-based; conditions: salmonella enterica subsp. enterica serovar typhimurium; procedure, shortened: as §2

Structure (SMILES) | GI50 at 1 h [1] [µM] | GI50 at 1 h [2] [µM] | GI50 at 1 h [3] [µM] | M50 [4] [%] | M50 [5] [%] | M50 [6] [%] | log(M50) [6]
CS(=O)(=O)Nc1ccc(Nc2c3ccccc3nc3ccccc23)cc1.Cl | 180 | 194 | 110 | 0 | 0 | 127 | 2.1
CCCS(=O)(=O)Nc1ccc(Nc2c3ccccc3nc3ccccc23)c(OC)c1.CS(=O)(=O)O | – | – | 77.6 | – | – | – | -0.7
CCS(=O)(=O)Nc1ccc(Nc2c3ccccc3nc3cc(NC(C)=O)ccc23)cc1.CS(=O)(=O)O | – | – | 221 | – | – | – | 0
CCCNc1ccc(Nc2c3ccccc3nc3ccccc23)cc1.Cl | – | – | 98.9 | – | – | – | 1.67
CCS(=O)(=O)Nc1ccc(Nc2c3ccccc3nc3ccccc23)c(OC)c1.CS(=O)(=O)O | – | – | 93.2 | – | – | – | -0.3
COc1cccc2c1C(=O)c1c(O)c3c(c(O)c1C2=O)C[C@@](O)(C(C)=O)C[C@@H]3O[C@H]1C[C@H](N)[C@H](O)[C@H](C)O1 [DAUNORUBICIN] | 13.1 | 11.1 | 7.4 | 20 | 4.5 | 0 | 0
CCNc1ccc(Nc2c3ccccc3nc3ccccc23)cc1.Cl | – | – | 100 | – | – | – | 1.88
CCS(=O)(=O)Nc1ccc(Nc2c3ccccc3nc3c(C(N)=O)cccc23)c(OC)c1.Cl | – | – | 467 | – | – | – | 0.18
CCCCCS(=O)(=O)Nc1ccc(Nc2c3ccccc3nc3c(C(N)=O)cccc23)c(OC)c1.Cl | – | – | 466 | – | – | – | 0
CCCS(=O)(=O)Nc1ccc(Nc2c3ccccc3nc3c(C(N)=O)cccc23)c(OC)c1.Cl | – | – | 642 | – | – | – | 0
CCCCS(=O)(=O)Nc1ccc(Nc2c3ccccc3nc3cc(NC(C)=O)ccc23)cc1.CS(=O)(=O)O | – | – | 148 | – | – | – | -0.3
COc1cccc2c1C(=O)c1c(O)c3c(c(O)c1C2=O)C[C@@](O)(C(=O)CO)C[C@@H]3O[C@H]1C[C@H](N)[C@H](O)[C@H](C)O1 [DOXORUBICIN] | 6.1 | 11.3 | 16.3 | 14 | 0.5 | 0 | 0
CCCCS(=O)(=O)Nc1ccc(Nc2c3ccccc3nc3ccccc23)c(OC)c1.CS(=O)(=O)O | – | – | 69.7 | – | – | – | 0
CCCCCS(=O)(=O)Nc1ccc(Nc2c3ccccc3nc3ccccc23)cc1.Cl | – | – | 15.6 | – | – | – | 0.6
CCCCCCS(=O)(=O)Nc1ccc(Nc2c3ccccc3nc3ccccc23)cc1.Cl | – | – | 9.4 | – | – | – | 0.3
CCCS(=O)(=O)Nc1ccc(Nc2c3ccccc3nc3ccccc23)cc1.Cl | – | – | 50.1 | – | – | – | 1.67
CCCCS(=O)(=O)Nc1ccc(Nc2c3ccccc3nc3ccccc23)cc1.Cl | – | – | 49.3 | – | – | – | 0.78
CCS(=O)(=O)Nc1ccc(Nc2c3ccccc3nc3ccccc23)cc1.Cl | – | – | 81.6 | – | – | – | 2
CCCCCS(=O)(=O)Nc1ccc(Nc2c3ccccc3nc3cc(NC(C)=O)ccc23)cc1.CS(=O)(=O)O | – | – | 17.7 | – | – | – | -0.1
COc1cc(NS(C)(=O)=O)ccc1Nc1c2ccccc2nc2c(C(N)=O)cccc12.Cl | – | – | 698 | – | – | – | -0.7
CCCCCCS(=O)(=O)Nc1ccc(Nc2c3ccccc3nc3ccccc23)c(OC)c1.CS(=O)(=O)O | – | – | 15.3 | – | – | – | 0
CC(=O)Nc1ccc2c(Nc3ccc(NS(C)(=O)=O)cc3)c3ccccc3nc2c1.CS(=O)(=O)O | – | – | 282 | – | – | – | -0.22
CCCCS(=O)(=O)Nc1ccc(Nc2c3ccccc3nc3c(C(N)=O)cccc23)c(OC)c1.Cl | – | – | 330 | – | – | – | 0
CCCCCCS(=O)(=O)Nc1ccc(Nc2c3ccccc3nc3cc(NC(C)=O)ccc23)cc1.CS(=O)(=O)O | – | – | 3.1 | – | – | – | 0
CCCCCS(=O)(=O)Nc1ccc(Nc2c3ccccc3nc3ccccc23)c(OC)c1.CS(=O)(=O)O | – | – | 21.1 | – | – | – | 0
Br.CNc1ccc(Nc2c3ccccc3nc3ccccc23)cc1 | – | – | 82 | – | – | – | 2.05
CCCCNc1ccc(Nc2c3ccccc3nc3ccccc23)cc1.Cl | – | – | 9.8 | – | – | – | 1
CCCS(=O)(=O)Nc1ccc(Nc2c3ccccc3nc3cc(NC(C)=O)ccc23)cc1.CS(=O)(=O)O | – | – | 114 | – | – | – | 0
CCCCCCNc1ccc(Nc2c3ccccc3nc3ccccc23)cc1.Cl | – | – | 4.4 | – | – | – | -1
